Test [1] has as its target T1, SLC19A1 (Homo sapiens, UniProt P41440).
T1 sequence (P41440 1-591): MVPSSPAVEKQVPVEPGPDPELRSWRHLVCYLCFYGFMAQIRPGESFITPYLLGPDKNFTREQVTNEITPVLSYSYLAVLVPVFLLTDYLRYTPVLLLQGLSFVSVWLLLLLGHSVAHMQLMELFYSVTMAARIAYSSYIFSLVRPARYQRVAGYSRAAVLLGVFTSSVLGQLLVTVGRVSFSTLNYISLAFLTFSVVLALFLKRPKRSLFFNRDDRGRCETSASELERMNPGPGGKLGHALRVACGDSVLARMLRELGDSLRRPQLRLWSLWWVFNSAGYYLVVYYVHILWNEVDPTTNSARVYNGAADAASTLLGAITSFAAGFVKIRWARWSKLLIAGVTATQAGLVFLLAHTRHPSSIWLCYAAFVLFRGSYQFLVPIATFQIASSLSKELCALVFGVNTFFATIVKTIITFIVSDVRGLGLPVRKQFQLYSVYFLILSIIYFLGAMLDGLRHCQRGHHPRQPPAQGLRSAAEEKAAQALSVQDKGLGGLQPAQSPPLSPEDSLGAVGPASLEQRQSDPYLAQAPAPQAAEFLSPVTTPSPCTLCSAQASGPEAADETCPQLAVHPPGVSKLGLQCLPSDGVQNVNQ
Briefly: [32P] 2’3’-cGAMP uptake and competition uptake assay in THP-1 cells. The format is cell-based. Conditions: for 2’3’-cGAMP uptake, time course with inhibitor in culture medium: 500 μM, various cell lines (THP-1, U937, K562); for IC50: IC50, competition of [32P] 2’3’-cGAMP uptake, THP-1 cells, varying concentrations of competing, unlabeled ligand, 1 nM [32P] 2’3’-cGAMP; for CDN uptake: human cell lines and primary cells ex vivo; for CDN uptake and/or stimulation: human cells; for [32P] 2’3’-cGAMP uptake in presence of unlabeled nucleotide: 200 μM competing.

Test [2] has as its target T1, SLC19A1. Briefly: [32P] 2’3’-cGAMP uptake assay in human PBMCs. The format is cell-based.
Test [3] concerns THP-1 cells. The format is cell-based, human. Conditions: hIFN-β 100 ng/ml, sulfasalazine at high concentrations.
The target of test [4] is T1, SLC19A1. In words: [3H]-methotrexate uptake assay in THP-1 cells. The format is cell-based. Conditions: SLC19A1-depleted THP-1 cells, 1h. The essentials: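 Cells washed and resuspended at 4x10^6/ml in MHS buffer (20 mM HEPES, 235 mM sucrose, pH 7.4 with MgO). Exposed to 12.3 nM [3H]-methotrexate at 37°C and 5% CO2 for 1 h. Radioactivity was counted by liquid scintillation for 3 min per sample, and counts per minute were normalized to total protein.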

Test [5] concerns murine splenocytes. Briefly: [32P] 2’3’-cGAMP uptake assay in primary murine splenocytes. The format is cell-based, mouse. Conditions: 500 μM competing, unlabeled.
Test [6] relates to STING. In words: STING pathway activation. The format is cell-based, human. Conditions: THP-1 pre-treated with 5 μM. The essentials: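 Stimulated 4 h with 100 µM 2'3'-cGAMP, with or without digitonin (5 µg/mL). Read-outs were IFNB1 mRNA by RT-qPCR and STING dimerization/phosphorylation by semi-native PAGE immunoblot. Means of n=2 technical replicates.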
Test [7] concerns the target T1, SLC19A1. Briefly: [32P] 2’3’-cGAMP uptake assay in K562 cells. Conditions: 5 μM, one hour. The class given is cell-based.
The mark [8] stands for this setting: 500 μM excess, unlabeled, three hours, six healthy donors.

Where “and” joins values, the source holds several entries; their conditions need not be identical. Identical values can stand only once.

As for `CN1c2c(nc(N)[nH]c2=O)NCC1CNc1ccc(C(=O)N[C@@H](CCC(=O)O)C(=O)O)cc1` (stereo partly shown) [5-me-THF, 5-methyl-tetrahydrofolic acid], in test [1], the “2’3’-cGAMP uptake, time course with inhibitor in culture medium” value was “Sustained inhibition” and the half-maximal inhibitory concentration (IC50) (commonly the midpoint of a concentration-inhibition curve) came out at 4.1 nM. In addition, in test [1] (THP-1, compared to the other (anti-) folates), the “completeness of inhibition of [32P] 2’3’-cGAMP uptake” value is on record as “did not observe complete inhibition”. Also, the “trans-stimulation of 2’3’-cGAMP influx by preloading the cells” value in test [1] (THP-1, preloaded 30 min, washed, [32P] 2’3’-cGAMP for one hour) was “augmented”. Also, in test [2] (setting [8]), the “[32P] 2’3’-cGAMP uptake in PBMCs” value is listed as “strongly inhibited”. The “effect on reporter responses to hIFN-β” value in test [3] is “did not inhibit”.

Turning to `O=C(O)c1cc(/N=N/c2ccc(S(=O)(=O)Nc3ccccn3)cc2)ccc1O` [sulfasalazine], in test [1], the “2’3’-cGAMP uptake, time course with inhibitor in culture medium” value was “Sustained inhibition”; the IC50 is 2100 nM and 2060 nM; the CDN uptake result is “inhibited”; the “CDN uptake and/or stimulation” value is on record as “almost completely blocked”. Also, the “[32P] 2’3’-cGAMP uptake in PBMCs” value in test [2] (setting [8]) is listed as “strongly inhibited”. In addition, the “effect on reporter responses to hIFN-β” value in test [3] was “blocked”.

As to `CN(Cc1cnc2nc(N)nc(N)c2n1)c1ccc(C(=O)N[C@@H](CCC(=O)O)C(=O)O)cc1` [methotrexate], in test [1], the “2’3’-cGAMP uptake, time course with inhibitor in culture medium” value is on record as “Sustained inhibition”; the CDN uptake result is on record as “inhibited”; the “CDN uptake and/or stimulation” value is given as “almost completely blocked”. Besides, the “[32P] 2’3’-cGAMP uptake in PBMCs” value in test [2] (setting [8]) is “strongly inhibited”. The “effect on reporter responses to hIFN-β” value in test [3] was “did not inhibit”. In addition, the “uptake of methotrexate in SLC19A1-depleted cells” value in test [4] was “nearly abolished”. For the same molecule, in test [5], the “2’3’-cGAMP uptake by murine splenocytes” value is listed as “did not inhibit”.

For the molecule `Nc1ncnc2c1ncn2[C@@H]1O[C@H](COP(=O)(O)O)[C@@H](O)[C@H]1O` [AMP], the “[32P] 2’3’-cGAMP uptake in presence of unlabeled nucleotide” value in test [1] (THP-1, one hour) was “slightly inhibited”.

As to `Nc1nc2c(ncn2[C@@H]2O[C@H](COP(=O)(O)O)[C@@H](O)[C@H]2O)c(=O)[nH]1` [GMP], in test [1] (THP-1, one hour), the “[32P] 2’3’-cGAMP uptake in presence of unlabeled nucleotide” value was “slightly inhibited”.

As to `Nc1nc(=O)c2nc(CNc3ccc(C(=O)N[C@@H](CCC(=O)O)C(=O)O)cc3)cnc2[nH]1` [folic acid], in test [1], the “2’3’-cGAMP uptake, time course with inhibitor in culture medium” value is reported as “Sustained inhibition”; the IC50 is 4800 nM and 4790 nM; the “CDN uptake and/or stimulation” value was “almost completely blocked”.

For the molecule “N-hydroxysuccinimide (NHS)-methotrexate [NHS-methotrexate]”, the “2’3’-cGAMP influx in treated cells” value in test [1] (THP-1, 5 μM, one hour) was “much reduced”; in test [7] it was “much reduced”. In addition, the “[32P] 2’3’-cGAMP uptake in PBMCs” value in test [2] (5 μM pre-treatment, one hour, four healthy donors) is given as “strongly inhibited”. Besides, the “STING activation by 2’3’-cGAMP” value in test [6] is on record as “blocks STING activation”.
